From ChEMBL document CHEMBL2029342, “Design and synthesis of gambogic acid analogs as potent cytotoxic and anti-inflammatory agents” (Bioorg Med Chem Lett, 2012)
Values after ≈ are worked out from the molar mass of the structure shown.

Key:
[1] = Antiinflammatory activity in human neutrophils assessed as inhibition of fMLP/CB-induced elastase release using MeO-Suc-Ala-Ala-Pro-Val-MC as substrate at 10 ug/mL by spectrophotometry; assay type: functional; conditions: Neutrophil
Summary of the method: (§1)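 Human neutrophils stimulated with fMLP/CB; superoxide anion generation and elastase release were measured. IC50 is the concentration giving 50% inhibition. Where 50% inhibition was not reached at any tested dose, % inhibition at 10 μg/mL is reported. Mean ± S.E.M., n = 3-5.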

[2] = Cytotoxicity against human KBVIN cells by MTT assay; assay type: functional, cell-based
Summary of the method: (§2)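 MTT colorimetric assay of cell viability. IC50 is expressed in μg/mL as the mean of 3 determinations.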

A549 = assay: Cytotoxicity against human A549 cells by MTT assay; assay type: functional, cell-based; summary of the method: as §2
DU-145 = assay: Cytotoxicity against human DU145 cells by MTT assay; assay type: functional, cell-based; summary of the method: as §2
[3] = Antiinflammatory activity in human neutrophils assessed as inhibition of fMLP/CB-induced superoxide anion generation at 10 ug/mL after 15 mins by cytochrome c reduction assay; assay type: functional; conditions: Neutrophil, 0.25 h; summary of the method: as §1
KB = assay: Cytotoxicity against human KB cells by MTT assay; assay type: functional, cell-based; summary of the method: as §2
[4] = Antiinflammatory activity in human neutrophils assessed as inhibition of fMLP/CB-induced superoxide anion generation after 15 mins by cytochrome c reduction assay; assay type: functional, cell-based; conditions: Neutrophil, 0.25 h; summary of the method: as §1
Neutrophil = assay: Ratio of PMSF IC50 to compound IC50 for antiinflammatory activity in human neutrophils assessed as inhibition of fMLP/CB-induced elastase release; assay type: functional
[5] = Antiinflammatory activity in human neutrophils assessed as inhibition of fMLP/CB-induced elastase release using MeO-Suc-Ala-Ala-Pro-Val-MC as substrate by spectrophotometry; assay type: functional, cell-based; conditions: Neutrophil; summary of the method: as §1
[6] = Antiinflammatory activity in human neutrophils pretreated with cytochalasin B assessed as inhibition of fMLP/CB-induced superoxide anion generation after 15 mins by cytochrome c reduction assay; assay type: functional, cell-based; conditions: Neutrophil; summary of the method: as §1
[7] = Antiinflammatory activity in human neutrophils assessed as inhibition of elastase release using MeO-Suc-Ala-Ala-Pro-Val-MC as substrate at 10 ug/mL by spectrophotometry in the absence of fMLP/CB; assay type: functional; conditions: Neutrophil
[8] = Antiinflammatory activity in human neutrophils assessed as inhibition of induced superoxide anion generation at 10 ug/mL after 15 mins by cytochrome c reduction assay in the absence of fMLP/CB; assay type: functional; conditions: Neutrophil, 0.25 h

Row | IC50 [4] [µg/mL] | IC50 [5] [µg/mL] | IC50 [6] [µg/mL] | SMILES | inhibition at 10 µg/mL [1] [%] | IC50 [2] [µg/mL] | IC50 (A549) [µg/mL] | IC50 (DU-145) [µg/mL] | inhibition at 10 µg/mL [3] [%] | IC50 (KB) [µg/mL] | Ratio IC50 (Neutrophil) | inhibition at 10 µg/mL [7] [%] | inhibition at 10 µg/mL [8] [%]
1 | – | – | – | CC1(C)Oc2cc(O)c3c(=O)c4ccc(O)cc4oc3c2C(O)C1O (configuration not stated) | 6.37 | 0.8 (≈ 2.32 µM) | 9.9 (≈ 28.8 µM) | 6.7 (≈ 19.5 µM) | 8.63 | > 10 | – | – | –
2 | 20.2 (≈ 64.7 µM) | – | – | CC(C)=CCOc1cc(O)c2c(=O)c3ccc(O)cc3oc2c1 | 4.21 | 5.3 (≈ 17 µM) | 6.9 (≈ 22.1 µM) | 3.7 (≈ 11.8 µM) | – | – | – | – | –
3 | – | – | – | CC(C)=CCOc1ccc2c(=O)c3c(O)c(CC=C(C)C)c(OCC=C(C)C)cc3oc2c1 | 7.56 | 7.5 (≈ 16.7 µM) | 7.9 (≈ 17.6 µM) | 4.3 (≈ 9.59 µM) | 10.1 | – | – | – | –
4 | – | – | – | CC(C)=CCOc1ccc2c(=O)c3c(O)cc(OCC=C(C)C)cc3oc2c1 | 13.3 | > 10 | 9.3 (≈ 24.4 µM) | > 10 | 5.32 | – | – | – | –
5 | – | 0.49 (≈ 1.29 µM) | 35.6 (≈ 94.1 µM) | CC(C)=CCCC1(C)C=Cc2c(cc(O)c3c(=O)c4ccc(O)cc4oc23)O1 (configuration not stated) | – | 5.7 (≈ 15.1 µM) | 5.1 (≈ 13.5 µM) | 5.2 (≈ 13.7 µM) | – | 5.3 (≈ 14 µM) | 200 | – | –
6 | – | – | – | CC(C)=CCC[C@]1(C)C=Cc2c(O)c3c(c(CC=C(C)C)c2O1)O[C@]12C(=C[C@@H]4C[C@H]1C(C)(C)O[C@@]2(C/C=C(/C)C(=O)O)C4=O)C3=O [GAMBOGIC ACID] | – | 0.4 (≈ 0.636 µM) | 0.5 (≈ 0.795 µM) | 0.3 (≈ 0.477 µM) | – | 0.3 (≈ 0.477 µM) | – | – | –
7 | 2.56 (≈ 6.21 µM) | 8.46 (≈ 20.5 µM) | – | CC(C)=CCCC1(C)Oc2cc(O)c3c(=O)c4ccc(O)cc4oc3c2C(O)C1O (configuration not stated) | – | > 10 | > 10 | > 10 | – | > 10 | 15 | – | –
8 | – | – | – | COc1ccc2c(=O)c3c(O)cc(OC)cc3oc2c1 | 26.5 | > 10 | > 10 | > 10 | 31.3 | – | – | – | –
9 | – | – | – | CC(C)=CCOc1ccc2c(=O)c3c(OCC=C(C)C)cc(OCC=C(C)C)cc3oc2c1 | 54.9 | > 10 | > 10 | 6.3 (≈ 14 µM) | 64.3 | – | – | – | –
10 | – | – | – | COc1ccc2c(=O)c3c(O)cc(O)cc3oc2c1 | 23.6 | > 10 | > 10 | > 10 | 45.2 | – | – | – | –
11 | 0.46 (≈ 1.48 µM) | 0.64 (≈ 2.06 µM) | – | CC1(C)C=Cc2c(cc3oc4cc(O)ccc4c(=O)c3c2O)O1 | – | 5.5 (≈ 17.7 µM) | 5.8 (≈ 18.7 µM) | 4.4 (≈ 14.2 µM) | – | 4.6 (≈ 14.8 µM) | 15 | – | –
12 | 4.3 (≈ 10.4 µM) | 5.75 (≈ 13.9 µM) | – | CC(C)=CCCC1(C)Oc2cc3oc4cc(O)ccc4c(=O)c3c(O)c2C(O)C1O (configuration not stated) | – | > 10 | > 10 | > 10 | – | > 10 | 15 | – | –
13 | 3.97 (≈ 12.8 µM) | – | – | CC1(C)C=Cc2c(cc(O)c3c(=O)c4ccc(O)cc4oc23)O1 | 18.4 | 0.9 (≈ 2.9 µM) | 5.8 (≈ 18.7 µM) | 5.1 (≈ 16.4 µM) | – | 4.8 (≈ 15.5 µM) | – | – | –
14 | – | – | – | CC(=O)O[C@H]1C(=O)[C@@]2(C)[C@H]([C@H](OC(=O)c3ccccc3)[C@]3(O)C[C@H](OC(=O)[C@H](O)[C@@H](NC(=O)c4ccccc4)c4ccccc4)C(C)=C1C3(C)C)[C@]1(OC(C)=O)CO[C@@H]1C[C@@H]2O [PACLITAXEL] | – | 0.0011 (≈ 0.00129 µM) | – | 0.0024 (≈ 0.00281 µM) | – | 0.0016 (≈ 0.00187 µM) | – | – | –
15 | – | – | – | CC(C)=CCc1c(O)cc2oc3c(CC=C(C)C)c(O)ccc3c(=O)c2c1O | 67.2 | 4.4 (≈ 11.6 µM) | 5 (≈ 13.1 µM) | 2.8 (≈ 7.36 µM) | 31.6 | – | – | – | –
16 | – | – | – | CC(C)=CCc1c(O)c(CC=C(C)C)c2oc3cc(O)ccc3c(=O)c2c1O | – | 6.7 (≈ 17.6 µM) | 6.4 (≈ 16.8 µM) | 3.9 (≈ 10.3 µM) | – | – | – | 102 | 101
17 | 2.49 (≈ 7.23 µM) | – | – | CC1(C)Oc2cc3oc4cc(O)ccc4c(=O)c3c(O)c2C(O)C1O (configuration not stated) | 35.3 | 6.8 (≈ 19.7 µM) | 5.9 (≈ 17.1 µM) | 5.4 (≈ 15.7 µM) | – | 6.3 (≈ 18.3 µM) | – | – | –
18 | 5.43 (≈ 14.3 µM) | 8.75 (≈ 23.1 µM) | – | CC(C)=CCCC1(C)C=Cc2c(cc3oc4cc(O)ccc4c(=O)c3c2O)O1 (configuration not stated) | – | 6 (≈ 15.9 µM) | 6.6 (≈ 17.4 µM) | 6.2 (≈ 16.4 µM) | – | 6.2 (≈ 16.4 µM) | 15 | – | –
19 | 5.84 (≈ 23.9 µM) | – | – | O=c1c2ccc(O)cc2oc2cc(O)cc(O)c12 | 16 | > 10 | > 10 | > 10 | – | – | – | – | –
20 | – | – | – | CC(C)=CCc1c(O)cc2oc3cc(O)ccc3c(=O)c2c1O | 56.3 | 5.4 (≈ 17.3 µM) | 6.2 (≈ 19.9 µM) | 3.8 (≈ 12.2 µM) | 45.2 | – | – | – | –

Row | SMILES | IC50 [4] [µg/mL] | IC50 [5] [µg/mL] | IC50 [6] [µg/mL] | inhibition at 10 µg/mL [1] [%] | IC50 [2] [µg/mL] | IC50 (A549) [µg/mL] | IC50 (DU-145) [µg/mL] | inhibition at 10 µg/mL [3] [%] | IC50 (KB) [µg/mL] | Ratio IC50 (Neutrophil) | inhibition at 10 µg/mL [7] [%] | inhibition at 10 µg/mL [8] [%]
21 | O=S(=O)(F)Cc1ccccc1 [PHENYLMETHYLSULFONYLFLUORIDE] | – | 131 (≈ 752 µM) | – | – | – | – | – | – | – | – | – | –
22 | c1ccc2c(c1)[I+]c1ccccc1-2 [DIPHENYLENEIODONIUM] | 0.7 | – | – | – | – | – | – | – | – | – | – | –
